Assay outcomes deposited in PubChem BioAssay by several laboratories.
Tn6 DDE FP: inhibitors of Tn6 peptide binding to fibrin DD(E), primary screen, biochemical, fluorescence polarization, human fibrin, Tn6 probe. Fibrinogen beta chain (Homo sapiens), P02675. Fibrin DD(E) TRITC-Tn6 fluorescence polarization displacement. inhibition, % at 8.3 µM. actives 0.21% (n = 370,000). AID 720509, 2013;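 active = inhibition above a per-campaign cutoff: mean of compounds within control limits plus 3 SD, cut at about 15% in these data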
Target sequence (P02675 whole entry, looked up): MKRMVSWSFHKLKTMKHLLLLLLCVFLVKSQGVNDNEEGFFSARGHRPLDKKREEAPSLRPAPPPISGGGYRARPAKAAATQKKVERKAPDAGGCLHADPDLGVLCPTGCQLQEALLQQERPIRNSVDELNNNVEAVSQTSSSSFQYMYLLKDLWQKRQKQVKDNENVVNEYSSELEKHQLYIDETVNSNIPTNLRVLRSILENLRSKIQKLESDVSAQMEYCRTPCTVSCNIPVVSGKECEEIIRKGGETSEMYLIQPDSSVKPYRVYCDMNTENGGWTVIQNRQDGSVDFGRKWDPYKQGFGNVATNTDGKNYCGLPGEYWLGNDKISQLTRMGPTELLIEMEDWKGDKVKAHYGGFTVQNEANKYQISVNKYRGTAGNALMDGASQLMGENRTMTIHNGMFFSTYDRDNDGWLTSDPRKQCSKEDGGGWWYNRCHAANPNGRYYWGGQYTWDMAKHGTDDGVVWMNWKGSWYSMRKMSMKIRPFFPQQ
RTF Ca sens inh: cardiac RTF calcium sensitivity inhibitors, primary screen, biochemical, IANBD-TnC fluorescence, EC70 calcium | Troponin I, cardiac muscle (Homo sapiens) + Troponin T, cardiac muscle (Homo sapiens) + … | actives 0.12% (n = 340,000) | AID 493244, 2011 | IANBD-labeled cardiac RTF, Ca2+ fluorescence | inhibition, % at 7.15 µM;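 active = inhibition above the mean inhibition of all tested compounds plus 3 SD, cut at about 17% in these data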;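 also: assay run at fixed EC70 calcium of 1.6 mM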
RTF Ca sens act: cardiac RTF calcium sensitivity activators, primary screen, biochemical, IANBD-TnC fluorescence, EC20 calcium; actives 0.24% (n = 340,000); activation, % at 7.2 µM; IANBD-labeled TnC RTF fluorescence at EC20 calcium; 0% EC20 calcium, 100% full calcium; AID 493008, 2010;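 active = activation above the mean over all tested compounds plus 3 SD, cut at about 30% in these data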;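 also: rise in fluorescence read as greater calcium sensitivity of cardiac thin filaments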
DDE Tn7 FP inh: inhibitors of Tn7 peptide binding to fibrin DD(E), primary screen, biochemical, fluorescence polarization, human fibrin, Tn7 probe; Fibrinogen beta chain (Homo sapiens), P02675; FP displacement of FITC-Tn7 peptide from fibrin DD(E); 0% = median of compound wells per plate; inhibition, % at 8.3 µM; actives 0.13% (n = 370,000); AID 720508, 2013;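 active = inhibition above the mean of compounds falling within the control limits plus 3 SD of them, cut at about 14% in these data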
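Test system – human fibrin DD(E) · Times – 10 min preincubation, 3 h with tracer, room temperature · Detection – fluorescence polarization of the labelled Tn7 tracer · Measure – percent inhibition normalized to high-control wells · Benchmarks – high control wells with 10 µM unlabelled Aha-Tn7 peptide (full inhibition) · Repeats – singlicate testing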
Keap1 Nrf2 FP: Keap1-Nrf2 protein-protein interaction inhibitors, primary screen, biochemical, fluorescence polarization, single point; Kelch-like ECH-associated protein 1 (Homo sapiens), Q14145; Keap1 Kelch-Nrf2 peptide fluorescence polarization, 1536-well; inhibition, % at 9.4 µM; actives 0.15% (n = 340,000); in the data active = inhibition above about 12%;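 also: human Keap1 Kelch domain with fluorescein labeled Nrf2 9mer peptide probe; higher means more block of Keap1 binding to Nrf2 peptide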
C-LANA FP: inhibitors of KSHV C-LANA binding to DNA, primary screen, biochemical, fluorescence polarization, FAM-LBS DNA, MBP-C-LANA, single point | Kaposi's sarcoma herpesvirus LANA C-terminal domain (residues 932-1162) DNA binding | inhibition, % at 9 µM | actives 0.078% (n = 340,000) | AID 504423, 2011;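 active = highest replicate inhibition at or above 60% at 9 µM, even if other replicates fall short; inactive = all replicates below 60% inhibition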
DDE Tn6 FP ctr: DD(E)-Tn6 binding inhibition, counter-screen. shares compounds with Tn6 DDE FP. Fibrin DD(E), TRITC-Tn6 fluorescence polarization displacement; 0% = median of compound wells, not DMSO. inhibition, % at 8.3 µM. actives 2% (n = 680);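 active = inhibition above the mean of test compounds lying between the control limits plus 3 SD of those, cut at about 14% in these data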
Tn6 DDE conf: inhibitors of Tn6 peptide binding to fibrin DD(E), confirmation, biochemical, fluorescence polarization, human fibrin, Tn6 probe; actives 10% (n = 680); FP displacement of TRITC-Tn6 peptide from DD(E); 0% = per-plate median of test wells; shares compounds with Tn6 DDE FP; AID 720631, 2013; inhibition, % at 8.3 µM;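 active = inhibition above the mean of compounds lying within the control limits plus 3 SD, cut at about 16% in these data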
Hits are given with their value; . = inactive; / = no result shown; + = active, no number. Sampled rows, rich in hits. Any-hit rate of the full collection: about 0.73%.

SMILES	Tn6 DDE FP	RTF Ca sens inh	RTF Ca sens act	DDE Tn7 FP inh	Keap1 Nrf2 FP	C-LANA FP	DDE Tn6 FP ctr	Tn6 DDE conf
CC1CCCCC1N(C(=O)c1cc(C2CC2)on1)C1CCCCC1 (centres undefined)	.	/	/	.	/	/	/	/
O=C1NC[C@@H](c2ccccc2)OC(=O)[C@@H](Cc2ccc(F)cc2)CC/C=C/C[C@@H]1CC(=O)N(CCO)Cc1ccccc1	16.0	.	.	.	.	.	.	.
CCN(CC)c1ccc2nc3ccc(N)cc3[n+](-c3ccccc3)c2c1	+	.	.	.	.	.	.	93
COc1ccc(S(=O)(=O)N[C@H](C(=O)O)C(C)C)cc1	.	.	.	.	.	.	/	/
Nc1c(C(=O)c2ccccc2)sc2nsc(SCCN3CCCC3)c12	.	.	.	.	.	.	/	/
Cc1cc2ccccc2n1CCNC(=O)C1CCCCC1	39	.	.	.	.	.	.	.
O=C(Nc1ccccc1Cl)c1cc(C2CCCCN2C(=O)c2cccs2)on1 (centres undefined)	.	/	/	.	/	/	/	/
CCOc1ccc(S(=O)(=O)NCCC(=O)NCCOc2ccccc2OC)cc1	22.2	.	.	.	.	.	.	.
